Laboratory results from ChEMBL document CHEMBL3045952, “Design, synthesis, and fungicidal activity of novel analogues of pyrrolnitrin” (J Agric Food Chem, 2009).

Experiments:
[1] = test system: Botryosphaeria berengeriana; experiment: Fungicidal activity against Botryosphaeria berengeriana assessed as mycelium growth inhibition at 20 ug/mL by mycelium growth rate method; type: functional; details: read-out: GI
Summary of the method: (§1)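 In vitro mycelium growth rate method, with fenpiclonil as control. Compounds were tested at 50, 20 and 10 μg mL-1. Mycelial diameters were measured once the mycelia had grown completely. Inhibition (%) = (D1 − D2)/D1 × 100, where D1 is the mean mycelial diameter in the blank and D2 is the mean diameter with compound.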

[2] = test system: Botryosphaeria berengeriana; experiment: Fungicidal activity against Botryosphaeria berengeriana assessed as mycelium growth inhibition at 10 ug/mL by mycelium growth rate method; type: functional; details: read-out: GI; summary of the method: as §1
Alternaria solani [3] = experiment: Fungicidal activity against Alternaria solani assessed as mycelium growth inhibition at 50 ug/mL by mycelium growth rate method; type: functional; details: read-out: GI; summary of the method: as §1
Fusarium oxysporum [4] = experiment: Fungicidal activity against Fusarium oxysporum assessed as mycelium growth inhibition at 10 ug/mL by mycelium growth rate method; type: functional; details: read-out: GI; summary of the method: as §1
Mycosphaerella arachidis [5] = experiment: Fungicidal activity against Mycosphaerella arachidis assessed as mycelium growth inhibition at 50 ug/mL by mycelium growth rate method; type: functional; details: read-out: GI; summary of the method: as §1
Fusarium graminearum [6] = experiment: Fungicidal activity against Fusarium graminearum assessed as mycelium growth inhibition at 10 ug/mL by mycelium growth rate method; type: functional; details: read-out: GI; summary of the method: as §1
Mycosphaerella arachidis [7] = experiment: Fungicidal activity against Mycosphaerella arachidis assessed as mycelium growth inhibition at 20 ug/mL by mycelium growth rate method; type: functional; details: read-out: GI; summary of the method: as §1
[8] = test system: Botryosphaeria berengeriana; experiment: Fungicidal activity against Botryosphaeria berengeriana assessed as mycelium growth inhibition at 50 ug/mL by mycelium growth rate method; type: functional; details: read-out: GI; summary of the method: as §1
Mycosphaerella arachidis [9] = experiment: Fungicidal activity against Mycosphaerella arachidis assessed as mycelium growth inhibition at 10 ug/mL by mycelium growth rate method; type: functional; details: read-out: GI; summary of the method: as §1
Alternaria solani [10] = experiment: Fungicidal activity against Alternaria solani assessed as mycelium growth inhibition at 20 ug/mL by mycelium growth rate method; type: functional; details: read-out: GI; summary of the method: as §1
Fusarium oxysporum [11] = experiment: Fungicidal activity against Fusarium oxysporum assessed as mycelium growth inhibition at 50 ug/mL by mycelium growth rate method; type: functional; details: read-out: GI; summary of the method: as §1
Alternaria solani [12] = experiment: Fungicidal activity against Alternaria solani assessed as mycelium growth inhibition at 10 ug/mL by mycelium growth rate method; type: functional; details: read-out: GI; summary of the method: as §1
Fusarium oxysporum [13] = experiment: Fungicidal activity against Fusarium oxysporum assessed as mycelium growth inhibition at 20 ug/mL by mycelium growth rate method; type: functional; details: read-out: GI; summary of the method: as §1
Fusarium graminearum [14] = experiment: Fungicidal activity against Fusarium graminearum assessed as mycelium growth inhibition at 20 ug/mL by mycelium growth rate method; type: functional; details: read-out: GI; summary of the method: as §1
Fusarium graminearum [15] = experiment: Fungicidal activity against Fusarium graminearum assessed as mycelium growth inhibition at 50 ug/mL by mycelium growth rate method; type: functional; details: read-out: GI; summary of the method: as §1
Fusarium oxysporum [16] = experiment: Fungicidal activity against Fusarium oxysporum assessed as mycelium growth inhibition by mycelium growth rate method; type: functional, organism-based
Summary of the method: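 EC50 was calculated by the […] from in vitro growth-rate inhibition ratios. Inhibition (%) = (D1 − D2)/D1 × 100, taken from mean mycelial diameters of the blank (D1) and the treated plates (D2) once mycelia had grown completely. Fenpiclonil served as control.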

Row | SMILES | inhibition of growth at 20 µg/mL [1] | inhibition of growth at 10 µg/mL [2] | inhibition of growth at 50 µg/mL (Alternaria solani [3]) | inhibition of growth at 10 µg/mL (Fusarium oxysporum [4]) | inhibition of growth at 50 µg/mL (Mycosphaerella arachidis [5]) | inhibition of growth at 10 µg/mL (Fusarium graminearum [6]) | inhibition of growth at 20 µg/mL (Mycosphaerella arachidis [7]) | inhibition of growth at 50 µg/mL [8] | inhibition of growth at 10 µg/mL (Mycosphaerella arachidis [9]) | inhibition of growth at 20 µg/mL (Alternaria solani [10]) | inhibition of growth at 50 µg/mL (Fusarium oxysporum [11]) | inhibition of growth at 10 µg/mL (Alternaria solani [12]) | inhibition of growth at 20 µg/mL (Fusarium oxysporum [13]) | inhibition of growth at 20 µg/mL (Fusarium graminearum [14]) | inhibition of growth at 50 µg/mL (Fusarium graminearum [15]) | EC50 (Fusarium oxysporum [16])
1 | O=[N+]([O-])c1cc(-c2ccccc2[N+](=O)[O-])cs1 | 9% | 0% | 22% | 0% | 20% | 1% | 16% | 20% | 8% | 16% | 0% | 6% | 0% | 7% | 25% | 
2 | O=[N+]([O-])c1cc(-c2ccc(F)cc2[N+](=O)[O-])cs1 | 10% | 4% | 41% | 7% | 44% | 0% | 27% | 46% | 11% | 25% | 25% | 6% | 17% | 0% | 12% | 
3 | O=[N+]([O-])c1cc(-c2cc(F)ccc2[N+](=O)[O-])cs1 | 8% | 0% | 35% | 0% | 33% | 0% | 22% | 27% | 0% | 16% | 28% | 0% | 10% | 0% | 16% | 
4 | O=[N+]([O-])c1cc(-c2ccc(Cl)cc2[N+](=O)[O-])cs1 | 0% | 0% | 19% | 0% | 2% | 0% | 0% | 2% | 0% | 0% | 17% | 0% | 0% | 0% | 4% | 
5 | O=[N+]([O-])c1cc(-c2c(Cl)cc(Cl)cc2[N+](=O)[O-])cs1 | 17% | 10% | 41% | 21% | 27% | 8% | 16% | 25% | 5% | 32% | 39% | 25% | 32% | 16% | 24% | 
6 | O=[N+]([O-])c1cc(-c2cc(Cl)c(F)cc2[N+](=O)[O-])cs1 | 2% | 0% | 25% | 0% | 16% | 0% | 11% | 14% | 0% | 16% | 10% | 0% | 7% | 0% | 0% | 
7 | O=[N+]([O-])c1cc(-c2c(Cl)cc(Cl)c(Cl)c2[N+](=O)[O-])cs1 | 10% | 0% | 34% | 0% | 35% | 0% | 20% | 24% | 5% | 26% | 4% | 17% | 0% | 0% | 0% | 
8 | O=[N+]([O-])c1ccccc1-c1ccsc1[N+](=O)[O-] | 25% | 0% | 25% | 0% | 25% | 6% | 16% | 30% | 8% | 16% | 22% | 9% | 13% | 14% | 23% | 
9 | O=[N+]([O-])c1ccccc1-c1ccsc1 | 68% | 20% | 75% | 12% | 18% | 13% | 0% | 88% | 0% | 30% | 68% | 0% | 31% | 43% | 65% | 
10 | O=[N+]([O-])c1cc(F)ccc1-c1ccsc1 | 20% | 0% | 55% | 0% | 0% | 8% | 0% | 80% | 0% | 35% | 75% | 10% | 50% | 30% | 39% | 
11 | O=[N+]([O-])c1ccc(F)cc1-c1ccsc1 | 36% | 0% | 75% | 18% | 25% | 21% | 12% | 72% | 0% | 25% | 87% | 5% | 50% | 43% | 65% | 
12 | O=[N+]([O-])c1cc(Cl)ccc1-c1ccsc1 | 38% | 14% | 55% | 25% | 25% | 13% | 6% | 80% | 0% | 20% | 75% | 0% | 43% | 21% | 39% | 
13 | O=[N+]([O-])c1cc(Cl)cc(Cl)c1-c1ccsc1 | 72% | 42% | 60% | 56% | 25% | 8% | 18% | 82% | 0% | 55% | 87% | 20% | 81% | 26% | 39% | 
14 | O=[N+]([O-])c1cc(F)c(Cl)cc1-c1ccsc1 | 74% | 64% | 60% | 18% | 25% | 0% | 18% | 80% | 0% | 35% | 87% | 0% | 43% | 30% | 47% | 
15 | N#Cc1c[nH]cc1-c1cccc(Cl)c1Cl [FENPICLONIL] |  |  | 100% |  | 100% |  |  | 100% |  |  | 18% |  |  |  | 100% | > 50 µg/mL
